Results taken from ChEMBL document CHEMBL3272340, “P-Aminobenzoic acid derivatives as inhibitors of the cell-free H2-pteroate synthesizing system of Escherichia coli” (J Med Chem, 1977).
Active and inactive are the calls of the source. The calls are words filed in the database; no cut-off is given here.

Legend:
Escherichia coli B = assay: Competitive inhibition of Escherichia coli B H2-pteroate synthetase assessed as decrease in H2-pteroate formation using [7-14C]-PABA as substrate treated with enzyme for 10 mins prior to substrate challenge for 40 mins by radioassay method
Procedure, shortened: (§1)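 Cell-free extract of E. coli B (400-600 ug protein) was preincubated 10 min at 37 °C with 0.5 umol ATP, 2 umol MgCl2, 0.5 mg ascorbate, 0.1 mmol Tris-HCl pH 8.0 and 20 nmol 2-amino-4-hydroxy-6-hydroxymethyl-7,8-dihydropteridine in 0.45 ml. [7-14C]-PABA was then added and incubation ran 40 min. The reaction was stopped with citric acid phosphate buffer pH 3.8, free PABA was ether-extracted, and aqueous radioactivity was counted.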

[1] = Competitive inhibition of Escherichia coli B H2-pteroate synthetase assessed as decrease in H2-pteroate formation using [7-14C]-PABA as substrate treated with enzyme for 10 mins prior to substrate challenge for 40 mins by Dixon plot analysis; procedure, shortened: as §1
Escherichia coli = assay: Antibacterial activity against Escherichia coli 273 assessed as growth inhibition at 1 mM after 22 hrs; type: functional, organism-based
Procedure, shortened: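 PABA-requiring E. coli 273 was grown across a range of PABA concentrations with compound at 1 mM, and growth was read after 22 h of incubation.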

[2] = Dissociation constant, pKa of the compound; type: physicochemical

Compound | Inhibition index (Escherichia coli B) | further results
COC(=O)CNC(=O)c1ccc(N)cc1 | 550 | 
CCOC(=O)CC(=O)c1ccc(N)cc1 | 105 | 
Nc1ccc(C(=O)CC(C(=O)O)c2ccccc2)cc1 (stereo in doubt; 25) | 480 | 
CNC(=O)c1ccc(N)cc1 | 120 | 
Nc1ccc(C(=O)N[C@@H](CCC(=O)O)C(=O)O)cc1 | 76 | Ki [1]: 170 µM
Nc1ccc(C(=O)CCC(=O)O)cc1 | 55 | Ki [1]: 130 µM; growth inhibition (GI) (Escherichia coli): inactive
CCOC(=O)CCC(=O)c1ccc(N)cc1 | 460 | 
CN(C)C(=O)c1ccc(N)cc1 | 400 | 
Nc1ccc(C(=O)N[C@H](CCC(=O)O)C(=O)O)cc1 | 250 | 
Nc1ccc(C(=O)CC(C(=O)O)c2ccccc2)cc1 (racemic) [listing 1 of 2 here] |  | Ki [1]: 150 µM
Nc1ccc(C(=O)NCC(=O)O)cc1 | 260 | 
Nc1ccc(C(=O)Nc2ccccc2)cc1 | 600 | 
Nc1ccc(C(=O)c2ccccc2)cc1 | 800 | pKa [2]: 2.24
COC(=O)c1ccc(N)cc1 | 450 | pKa [2]: 2.46
Nc1ccc(C(=O)NCCCC(=O)O)cc1 | 700 | 
NC(=O)c1ccc(N)cc1 | 53 | 
Nc1ccc(CC(=O)O)cc1 |  | pKa [2]: 3.6
CCOC(=O)CC[C@H](NC(=O)c1ccc(N)cc1)C(=O)OCC | 600 | 
Nc1ccc(C(=O)NCCc2ccccc2)cc1 | 800 | 
CCOC(=O)c1ccc(N)cc1 [BENZOCAINE] | 600 | pKa [2]: 2.5
Nc1ccc(C(=O)CC(C(=O)O)c2ccccc2)cc1 (racemic) [listing 2 of 2 here] | 74 | growth inhibition (GI) (Escherichia coli): inactive
CCC(=O)c1ccc(N)cc1 | 180 | 
CC(=O)c1ccc(N)cc1 | 210 | pKa [2]: 2.5
Cc1ccc(N)cc1 |  | pKa [2]: 5.1
Nc1ccc(C(=O)CC(C(=O)O)c2ccccc2)cc1 (stereo in doubt; 26) | 40 | 
